Screening results as filed in PubChem BioAssay.
MsrA act = bovine MsrA enzyme activators, primary screen, biochemical, absorbance, HTS | purified bovine MsrA, absorbance read-out | Methionine sulfoxide reductase A (Bos taurus) | 0.3% of 360,000 active | activation, % at 10.6 µM | AID 602163, 2012; in the data active = activation above about 7.5%;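 also: 0% = vehicle and 100% = reference activator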
NR2E3 ag-1 = inhibitors of NR2E3-RetCOR corepressor binding, primary screen, NR2E3 agonist project, biochemical, TR-FRET, GST-NR2E3, biotin-RetCOR. 1536-well. inhibition of corepressor binding, % at 4.78 µM. 0.12% of 320,000 active. AID 2300, 2010;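 active = percent inhibition above the cutoff of mean plus 3 SD of all tested compounds, set per screening campaign, cut at about 20% in these data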;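 also: 0% = DMSO wells and 100% = biotin wells as full block of FRET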
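System: GST-tagged NR2E3 plus biotinylated RetCOR corepressor; Amount: 1.35 nM GST-tagged NR2E3 final; Dosing: single nominal compound dose of 4.8 µM; Schedule: 5 h incubation at 4 °C; Technique: TR-FRET with europium anti-GST and streptavidin-D2, 340 nm excitation; Controls: biotin wells as high control, 0.6% DMSO wells as low control.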
NadD block = inhibitors of S. aureus NadD, primary screen, biochemical, colorimetric, uHTS; Nicotinate-nucleotide adenylyltransferase NadD (Staphylococcus aureus N315); purified NadD enzyme, colorimetric absorbance read-out; inhibition, % at 20 µM; 0.78% of 360,000 active; AID 602399, 2012; in the data active = inhibition above about 26%
GalR3 antagonist = GalR3 antagonists in HEK293 cells, primary screen, cell-based, fluorescence readout. Galanin receptor type 3 (Homo sapiens), O60755. HEK293 GalR3-CNG cAMP membrane potential fluorescence; galR3 body fused to GalR1 C-terminus. inhibition, % at 3 µM. 0.44% of 360,000 active. AID 651719, 2012;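 active = inhibition above the screen-wide average plus 3 SD, cut at about 13% in these data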;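 also: forskolin and galanin both at EC90 stimulate the cells; cAMP rise reported by CNG channel membrane potential dye signal; 0% = forskolin plus galanin with DMSO and 100% = forskolin alone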
Target sequence (O60755 1-299 limits assumed): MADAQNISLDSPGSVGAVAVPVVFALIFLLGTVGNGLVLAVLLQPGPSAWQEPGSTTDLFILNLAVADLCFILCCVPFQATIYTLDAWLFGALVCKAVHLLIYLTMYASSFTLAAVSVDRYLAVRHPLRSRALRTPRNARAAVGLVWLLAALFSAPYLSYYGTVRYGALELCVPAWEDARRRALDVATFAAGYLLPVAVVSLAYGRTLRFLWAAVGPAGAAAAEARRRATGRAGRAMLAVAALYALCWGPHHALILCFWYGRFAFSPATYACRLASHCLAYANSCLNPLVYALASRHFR
NR2E3 ag-2 = NR2E3 agonists in two-hybrid cells, primary screen, cell-based, luminescence, CHO-S, Gal4-NCOR/VP16-NR2E3. inhibition of corepressor binding, % at 3.98 µM. luciferase. 0.35% of 360,000 active. Photoreceptor-specific nuclear receptor (Homo sapiens), Q9Y5X4;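 active = inhibition above the mean of all tested compounds plus 3 SD, cut at about 70% in these data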;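 also: 0% = DMSO with NR2E3 transfected cells and 100% = cells lacking NR2E3 construct; higher means lower luciferase signal from less NR2E3 corepressor binding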
MsrA inh = bovine MsrA enzyme inhibitors, primary screen, biochemical, absorbance, HTS. 0.75% of 360,000 active. inhibition, % at 15.5 µM. Methionine sulfoxide reductase A (Bos taurus). purified bovine MsrA, absorbance read-out; in the data active = inhibition above about 4.5%;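 also: 0% = vehicle wells with enzyme and 100% = reference inhibitor wells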
Active calls of the source: *; · = no result given. Hits are enriched below; roughly 2.5% of the tested compounds scored in any of these assays.

SMILES	MsrA act	NR2E3 ag-1	NadD block	GalR3 antagonist	NR2E3 ag-2	MsrA inh
COC(=O)c1ccc(C2Nc3cccc4cccc(c34)N2)cc1	-4.2	2.6	40.4*	-4.5	-0.6	-0.3
c1cc2c(cc1Nc1nc(-c3ccc4c(c3)OCO4)cs1)OCCO2	-1.8	-2.2	40.2*	-3.0	-13.4	1.4
C=C(C)Cc1c(C)nc(-c2ccccc2)[nH]c1=O	-2.3	-0.2	-2.7	-6.2	-16.1	0.5
O=C(CN1C(=O)CSc2ccc(S(=O)(=O)N3CCOCC3)cc21)NCc1ccc(Cl)cc1	-3.2	0.5	-0.9	1.9	-9.3	-0.6
CCN1CCN(c2cc(N3CCN(C(=O)c4ccco4)CC3)c3c4c(onc24)-c2ccccc2C3=O)CC1	-5.0	-14.7	44.8*	·	-22.9	·
O=C(NNc1c2ccccc2nc2ccccc12)c1ccc(O)cc1O	0.1	-2.6	30.8*	-3.3	6.5	0.8
CCCCCCCCCCCC1=C(O)C(=O)C=C(O)C1=O	-3.0	-2.8	36.9*	·	-24.9	·
CC(C)=C1C2C=CC1C1C(=O)N(c3ccc4c(c3)OCO4)C(=O)C21 (stereo unspecified)	-4.9	2.1	5.5	-0.1	-20.6	-0.8
O=C1c2ccc(Cl)cc2S(=O)(=O)c2cccc(C(=O)N3CCN(c4ccc(Cl)cn4)CC3)c21	-5.1	3.7	21.9	0.8	1.8	0.6
CC1(C)CN(C2CCCCC2)C(=O)[C@H]1CC(=O)Nc1ccccc1	-4.8	·	-8.8	-5.8	-7.3	1.3
O=C(O)c1cc(N2N=C(C(F)(F)F)/C(=C/C=C/c3ccco3)C2=O)ccc1Cl	-6.6	·	42.5*	-0.4	-19.1	1.1
Cc1ccc(N=Nc2ccc(O)c(P(=O)(c3ccccc3)c3ccccc3)c2)cc1	-0.3	2.7	34.2*	-1.4	-0.5	0.3
N=c1oc2c3c4c(cc2cc1C(=O)Nc1ccccc1)CCCN4CCC3	-13.5	1.2	31.5*	·	-20.8	·
C=CCN1N=C(/C=C/c2ccc(C)cc2)CCC1=O	-9.3	-3.3	-4.1	-2.2	-54.6	4.6*
COc1cc(C)c(Br)cc1S(=O)(=O)NCc1ccccc1	-13.5	-3.4	-2.5	-8.0	0.1	0.6
O=C1N=c2ccccc2=C1c1sc(Nc2ccc(O)cc2)nc1O	-3.3	·	32.8*	-11.2	-28.0	-0.3
O=C(O)c1cccc(-n2sc3ccccc3c2=O)c1	17.4*	2.8	-5.4	-3.1	-9.3	1.6
O=[N+]([O-])c1ccc2[nH]c(=S)sc2c1	9.6*	·	15.1	-4.4	31.7	1.4
Cc1[nH]n(-c2ccc([N+](=O)[O-])cc2)c(=O)c1C=NCCN1CCN(C(=O)c2ccccc2)CC1	-2.5	-0.3	-6.0	4.5	-9.7	4.8*
COc1cc(NS(=O)(=O)c2ccc(NC(=O)/C(=C\c3ccccc3OC)NC(=O)c3ccccc3)cc2)nc(OC)n1	-2.2	1.2	30.7*	-7.1	-15.8	0.9
O=c1c2c([N+](=O)[O-])cc([N+](=O)[O-])cc2sn1-c1ccc(Br)cc1	-0.6	-0.5	30.0*	·	-35.5	·
O=C(N/N=C/c1ccc(Sc2ccccn2)o1)c1cc2ccccc2cc1O	-3.4	0.0	62.2*	·	-40.2	·
O=C(N/N=C/CCc1ccccc1)c1ccc(CN2c3cccc4cccc(c34)S2(=O)=O)cc1	-8.4	1.5	22.5	1.0	-2.7	0.7
CC(C)N=c1scc(-c2cccs2)n1/N=C/c1ccc(O)c(O)c1O	-1.4	2.9	30.9*	0.2	-81.0	1.1
Cc1ccc(-c2nc3cc(C)c(Br)c(C)n3c2Cc2ccccc2)cc1	-2.6	·	0.3	-5.2	-102.3	0.7
SMILES	MsrA act	NR2E3 ag-1	NadD block	GalR3 antagonist	NR2E3 ag-2	MsrA inh
O=C(Nc1cccc(NC(=O)C2CCCO2)c1)C1CCCO1 (stereo unspecified)	-6.2	2.2	-6.7	-2.1	7.3	-0.6
CCN(CC)c1ccc(N=Cc2ccc(N(CC)CC)cc2O)cc1	1.4	-0.2	-5.1	-5.7	-11.8	4.6*
FC(F)(F)C1=Nc2cccc3cccc(c23)N1	-5.1	·	72.2*	-5.9	-9.2	1.1
COc1ccc(NC(=O)Nc2ccncc2)c(OC)c1	-3.2	1.3	-5.8	-3.0	2.7	0.8
Cc1n[nH]c(C)c1NC(=O)c1cc([N+](=O)[O-])ccc1Cl	-4.6	2.6	-3.4	-6.6	-6.6	0.6
COc1ccc(O)c(/C=N/NC(=O)c2ccc(CSc3nc(C)cc(C)n3)cc2)c1	-2.1	0.9	33.9*	3.5	-0.6	1.7
COc1cc(OC)cc(-c2cc3nc(C)c(CCC(=O)NC(C)CCc4ccco4)c(C)n3n2)c1 (stereo unspecified)	-2.3	2.1	-4.3	-3.0	7.0	-0.5
COC(=O)C1=CO[C@@H](OC2OC(CO)C(O)C(O)C2O)[C@@H]2[C@@H](C)[C@@H](O)C[C@H]12 (stereo partly specified)	-0.1	0.5	4.8	-2.2	-17.7	0.2
O=C(CN1C(=O)N/C(=C\c2ccccc2OCc2ccc(C(=O)O)cc2)C1=O)Nc1ccccc1F	-5.9	-4.2	0.3	-3.5	-26.4	4.6*
COc1cc(C2Nc3cccc4cccc(c34)N2)ccc1OC(C)=O	-1.9	0.6	46.6*	·	-7.4	·
CCOc1cc(/C=C/c2cc(C(F)(F)F)[nH]c(=O)n2)ccc1O	-5.1	2.1	-4.1	-0.9	16.2	2.7
O=C(NCCc1ccc(F)cc1)Nc1ccc2c(c1)OCO2	-2.9	-5.4	-3.9	-3.3	-95.5	-2.0
Nc1cc(Cl)ccc1N1CCCCC1	-5.3	2.1	0.5	-5.4	-13.0	-0.7
Cc1sccc1C1C(C#N)=C(N)SC(N)=C1C#N	·	35.7*	·	·	·	·
O=C(/C=C1\NC2(CCCC2)Cc2ccccc21)C(=O)N/N=C/c1ccc(O)c(O)c1	-10.5	8.3	37.8*	-5.5	3.3	2.1
CCN(CC)S(=O)(=O)c1cccc(NC(=O)C2SC(=Nc3ccc(C)cc3C)C(C(=O)NC(C)COC)=C2N)c1 (stereo unspecified)	-2.1	-3.2	44.3*	-5.3	-8.2	-0.9
CCOc1cc(/C=C2\CN(C)C/C(=C\c3ccc(O)c(OCC)c3)C2=O)ccc1O	-6.7	0.4	6.4	-7.4	1.1	1.7
